Activity calls are given as the source filed them. The calls are words filed in the database; no cut-off is given here.
Experiments:
[1] = target: T1, Receptor-type tyrosine-protein kinase FLT3 (Homo sapiens, UniProt P36888); assay: Inhibition of GST-tagged FLT3 expressing wild type kinase domain expressed in Sf9 insect cells after 4 hrs by Kinase-Glo assay
T1 sequence (P36888 whole entry): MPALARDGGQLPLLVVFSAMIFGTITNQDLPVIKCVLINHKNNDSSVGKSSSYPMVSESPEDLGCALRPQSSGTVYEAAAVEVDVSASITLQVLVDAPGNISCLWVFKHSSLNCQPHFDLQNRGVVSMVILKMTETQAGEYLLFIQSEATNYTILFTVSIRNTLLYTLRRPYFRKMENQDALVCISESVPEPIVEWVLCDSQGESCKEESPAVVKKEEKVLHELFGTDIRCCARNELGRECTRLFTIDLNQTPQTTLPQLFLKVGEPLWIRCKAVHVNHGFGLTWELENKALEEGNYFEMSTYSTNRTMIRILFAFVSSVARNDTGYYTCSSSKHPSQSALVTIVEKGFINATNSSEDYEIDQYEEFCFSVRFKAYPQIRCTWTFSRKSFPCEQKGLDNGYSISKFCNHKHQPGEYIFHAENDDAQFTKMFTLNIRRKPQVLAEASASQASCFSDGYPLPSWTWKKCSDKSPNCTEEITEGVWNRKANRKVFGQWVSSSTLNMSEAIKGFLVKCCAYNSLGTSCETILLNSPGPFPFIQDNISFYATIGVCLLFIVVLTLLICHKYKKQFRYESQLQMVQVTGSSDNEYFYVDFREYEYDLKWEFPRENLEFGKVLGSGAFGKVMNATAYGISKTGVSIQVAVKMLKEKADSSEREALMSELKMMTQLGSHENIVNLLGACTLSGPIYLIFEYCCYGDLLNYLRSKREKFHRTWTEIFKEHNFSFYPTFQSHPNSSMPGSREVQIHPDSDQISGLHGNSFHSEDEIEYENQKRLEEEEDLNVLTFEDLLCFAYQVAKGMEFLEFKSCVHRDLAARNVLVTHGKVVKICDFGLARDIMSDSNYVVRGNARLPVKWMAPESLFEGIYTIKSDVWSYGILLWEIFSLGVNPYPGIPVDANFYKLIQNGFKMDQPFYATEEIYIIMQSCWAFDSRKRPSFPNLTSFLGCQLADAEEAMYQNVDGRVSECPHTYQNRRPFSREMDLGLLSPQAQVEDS

MV4-11 = assay: Antitumor activity against human MV4-11 cells xenografted in athymic nu/nu nude mouse assessed as inhibition of tumor growth at 50 mg/kg, iv qd for 1 to 5 and 8 to 12 days; format: functional, organism-based; design: dose 50 mg/kg
Procedure, shortened: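 Nude nu/nu mice (9 weeks old) received 1 × 10^6 MV4;11 cells s.c. in the left flank. Treatment began at a mean tumor volume of about 500 mm3, with n = 8 per group. Dosing was iv once daily at 10, 25 or 50 mg/kg on days 1–5 and 8–12, in DMSO/Cremophor/saline vehicle, with vehicle controls. Tumor volume was measured by caliper as (width × length²)/2.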

[2] = Volume of distribution at steady state in Sprague-Dawley rat at 5 mg/kg, iv and 20 mg/kg, po; format: ADME, organism-based; conditions: in vivo, read-out: Vdss

Cc1nc(Nc2cc(-c3cccc(NS(=O)(=O)c4ccccc4)c3)n[nH]2)cc(N2CCN(C)CC2)n1
IC50 [1]: 6 nM | Activity (MV4-11): Active | Vd [2]: 6.6 L/kg

Reference: ChEMBL document CHEMBL1806486, “Discovery and evaluation of 3-phenyl-1H-5-pyrazolylamine-based derivatives as potent, selective and efficacious inhibitors of FMS-like tyrosine kinase-3 (FLT3)” (Bioorg Med Chem, 2011)
